Activity calls are given as the source filed them. The calls are words filed in the database; no cut-off is given here.
Tests used:
[1] = Cytotoxicity against mouse N2a695 cells assessed as reduction in cell viability at 10 uM incubated for 24 hrs by MTT assay; type: cell-based
Summary of the method: (§1)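 Viability of N2a cells by MTT assay after 5 h and 24 h incubation with compound (10 μM; one comparator at 1 μM), scored as number of viable cells.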

[2] = biological target: Beta-secretase 1 (Mus musculus) (UniProt P56818); test: Inhibition of BACE1 in mouse N2a695 cells assessed as reduction in Abeta40 production at 10 uM incubated for 6 hrs by ELISA; type: cell-based
Beta-secretase 1 (Mus musculus), sequence (P56818 whole entry): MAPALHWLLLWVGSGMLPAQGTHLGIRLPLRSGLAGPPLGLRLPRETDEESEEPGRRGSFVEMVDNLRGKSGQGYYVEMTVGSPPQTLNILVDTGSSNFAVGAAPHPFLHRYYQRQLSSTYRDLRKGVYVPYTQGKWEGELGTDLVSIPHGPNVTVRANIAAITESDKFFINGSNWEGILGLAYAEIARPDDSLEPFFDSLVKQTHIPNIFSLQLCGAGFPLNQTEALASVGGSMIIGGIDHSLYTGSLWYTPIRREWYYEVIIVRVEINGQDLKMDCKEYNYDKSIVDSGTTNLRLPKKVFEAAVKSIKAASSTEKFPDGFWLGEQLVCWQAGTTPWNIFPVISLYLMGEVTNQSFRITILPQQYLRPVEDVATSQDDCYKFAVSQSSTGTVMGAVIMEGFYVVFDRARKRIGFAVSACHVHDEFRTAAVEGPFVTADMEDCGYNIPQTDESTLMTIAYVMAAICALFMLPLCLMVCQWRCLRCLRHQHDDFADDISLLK

[3] = Cytotoxicity against mouse N2a695 cells assessed as reduction in cell viability at 10 uM incubated for 5 hrs by MTT assay; type: cell-based; summary of the method: as §1
[4] = species: Homo sapiens; test: Inhibition of Abl (unknown origin) assessed as residual activity at 10 uM relative to control
Summary of the method: (§2)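 Abl and Src kinase activity measured by an outside service with compounds at 10 μM; activity reported relative to control.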

[5] = biological target: Beta-secretase 1 (Mus musculus) (UniProt P56818); test: Inhibition of BACE1 in mouse N2a695 cells assessed as reduction in Abeta42 production at 10 uM incubated for 5 hrs by ELISA relative to control; type: cell-based
Summary of the method: (§3)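 N2a695 cells treated with compound (10 μM, or 20 μM for reference compound). Aβ42 in cell supernatant measured by human Aβ ELISA.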

[6] = biological target: Proto-oncogene tyrosine-protein kinase Src (Homo sapiens) (UniProt P12931); test: Inhibition of Src (unknown origin) assessed as residual activity at 10 uM relative to control; summary of the method: as §2
Proto-oncogene tyrosine-protein kinase Src (Homo sapiens), sequence (P12931 2-536 limits assumed): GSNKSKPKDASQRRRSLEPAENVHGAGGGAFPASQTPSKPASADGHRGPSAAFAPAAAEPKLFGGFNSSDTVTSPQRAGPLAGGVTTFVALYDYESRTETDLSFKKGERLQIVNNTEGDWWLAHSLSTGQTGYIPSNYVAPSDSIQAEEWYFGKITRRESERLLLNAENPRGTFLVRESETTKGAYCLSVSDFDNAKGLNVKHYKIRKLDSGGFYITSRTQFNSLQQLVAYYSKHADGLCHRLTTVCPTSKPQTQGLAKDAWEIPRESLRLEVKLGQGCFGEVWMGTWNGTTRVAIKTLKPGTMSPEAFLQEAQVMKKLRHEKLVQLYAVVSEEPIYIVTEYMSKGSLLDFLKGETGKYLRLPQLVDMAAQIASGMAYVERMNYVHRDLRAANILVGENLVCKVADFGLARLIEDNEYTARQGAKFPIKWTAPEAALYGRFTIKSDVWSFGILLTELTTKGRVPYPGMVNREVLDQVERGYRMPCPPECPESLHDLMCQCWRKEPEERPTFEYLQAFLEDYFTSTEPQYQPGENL

[7] = biological target: Beta-secretase 1 (Mus musculus) (UniProt P56818); test: Inhibition of BACE1 in mouse N2a695 cells assessed as reduction in Abeta40 production at 10 uM incubated for 5 hrs by ELISA relative to control; type: cell-based
[8] = species: Homo sapiens; test: Inhibition of Abl (unknown origin) assessed as residual activity at 1 uM relative to control
[9] = Cytotoxicity against mouse N2a695 cells assessed as reduction in cell viability at 1 uM incubated for 5 and 24 hrs by MTT assay; type: cell-based; summary of the method: as §1
[10] = biological target: Proto-oncogene tyrosine-protein kinase Src (Homo sapiens) (UniProt P12931); test: Inhibition of Src (unknown origin) assessed as residual activity at 1 uM relative to control
[11] = biological target: Beta-secretase 1 (Mus musculus) (UniProt P56818); test: Inhibition of BACE1 in mouse N2a695 cells transfected with human APP-FL assessed as reduction in Abeta42 production at 10 uM incubated for 5 hrs by ELISA; type: cell-based
Summary of the method: (§4)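 N2a cells transfected with human APP-FL or APP-C99 treated with compounds at 10 μM. Aβ40 and Aβ42 in supernatants measured by ELISA; controls were BACE inhibitor MK8931 0.5 μM and γ-secretase inhibitor DAPT 1 μM.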

[12] = biological target: Beta-secretase 1 (Mus musculus) (UniProt P56818); test: Inhibition of BACE1 in mouse N2a695 cells assessed as reduction in Abeta42 production at 5 uM pretreated with BACE IV for 1 hr and measured after 5 hrs by ELISA; type: cell-based
Summary of the method: (§5)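 N2a695 cells preincubated 1 h with DMSO or 0.5 μM BACE IV, then given fresh medium containing 5 μM compound. Aβ40 and Aβ42 measured by human Aβ ELISA as percent of DMSO or BACE IV-pretreated DMSO control. Duplicate or triplicate wells; average of three independent experiments.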

[13] = biological target: Beta-secretase 1 (Mus musculus) (UniProt P56818); test: Inhibition of BACE1 in mouse N2a695 cells assessed as reduction in Abeta40 production transfected with human APP-C99 at 10 uM incubated for 5 hrs by ELISA; type: cell-based; summary of the method: as §4
[14] = biological target: Beta-secretase 1 (Mus musculus) (UniProt P56818); test: Inhibition of BACE1 in mouse N2a695 cells assessed as reduction in Abeta40 production at 5 uM pretreated with BACE IV for 1 hr and measured after 5 hrs by ELISA; type: cell-based; summary of the method: as §5
[15] = biological target: Beta-secretase 1 (Mus musculus) (UniProt P56818); test: Inhibition of BACE1 in mouse N2a695 cells transfected with human APP-C99 assessed as reduction in Abeta42 production at 10 uM incubated for 5 hrs by ELISA; type: cell-based; summary of the method: as §4
[16] = biological target: Beta-secretase 1 (Mus musculus) (UniProt P56818); test: Inhibition of BACE1 in mouse N2a695 cells assessed as reduction in Abeta40 production transfected with human APP-FL at 10 uM incubated for 5 hrs by ELISA; type: cell-based; summary of the method: as §4
[17] = biological target: Beta-secretase 1 (Mus musculus) (UniProt P56818); test: Inhibition of BACE1 in mouse N2a695 cells assessed as reduction in Abeta40 production at 20 uM incubated for 5 hrs by ELISA; type: cell-based
[18] = species: Mus musculus; test: Inhibition of Abeta42 production in mouse N2a695 cells at 20 uM incubated for 5 hrs by ELISA; type: functional, cell-based; summary of the method: as §3

| Structure (SMILES) | Activity [1] | inhibition [2] | Activity [3] | Activity [4] | inhibition [5] | Activity [6] | inhibition [7] | also measured |
| --- | --- | --- | --- | --- | --- | --- | --- | --- |
| CN1CCN(c2ncc3cc(-c4cc(Cl)cc(Cl)c4)c(=O)n(C)c3n2)CC1 | Non-Toxic | Active | Non-Toxic |  |  |  |  |  |
| Cn1c(=O)c(-c2c(Cl)cccc2Cl)cc2cnc(N3CCC(N4CCCCC4)CC3)nc21 | Non-Toxic | Active | Non-Toxic |  |  |  |  |  |
| CN1CCC(N2CCN(c3ncc4cc(-c5c(Cl)cccc5Cl)c(=O)n(C)c4n3)CC2)CC1 | Non-Toxic | Active | Non-Toxic | 20.8% | > 50% | 10.5% | > 50% |  |
| CN1CCN(c2ncc3cc(-c4c(Cl)cc(NC(=O)C(C)(C)C)cc4Cl)c(=O)n(C)c3n2)CC1 | Non-Toxic | Active | Non-Toxic |  |  |  |  |  |
| CSc1cccc(Nc2ncc3cc(-c4c(Cl)cccc4Cl)c(=O)n(C)c3n2)c1 |  |  |  |  |  |  |  | Activity [8]: 99.7%; Activity [9]: Non-Toxic; Activity [10]: 99.5% |
| CN1CCC(N2CCN(c3ncc4cc(-c5c(Cl)cc(NC(=O)C(C)(C)C)cc5Cl)c(=O)n(C)c4n3)CC2)CC1 | Non-Toxic | Active | Non-Toxic | 3.2% | > 50% | 8.9% | > 50% | inhibition [11]: Active; inhibition [12]: Active; inhibition [13]: inactive; inhibition [14]: Active; inhibition [15]: Active; inhibition [16]: Active |
| Cn1c(=O)c(-c2c(Cl)cccc2Cl)cc2cnc(N3CCN(Cc4ccccc4)CC3)nc21 | Toxic | Active | Non-Toxic |  |  |  |  |  |
| Cl.Cn1c(=O)c(-c2c(Cl)cccc2Cl)cc2cnc(N3CCN(C4CCNCC4)CC3)nc21 | Non-Toxic | Active | Non-Toxic |  |  |  |  |  |
| Cn1c(=O)c(-c2c(Cl)cc(NC(=O)OC(C)(C)C)cc2Cl)cc2cnc(N3CCN(c4ccncc4)CC3)nc21 | Non-Toxic | Active | Non-Toxic | 0% | > 50% | 8% | > 50% | inhibition [11]: Active; inhibition [12]: Active; inhibition [13]: inactive; inhibition [14]: Active; inhibition [15]: Active; inhibition [16]: Active |
| Cc1ccc(NC(=O)c2ccc(CN3CCN(C)CC3)cc2)cc1Nc1nccc(-c2cccnc2)n1 |  | Active |  |  |  |  |  |  |
| CN1CCC(N2CCN(c3ncc4cc(-c5c(Cl)cc(NC(=O)OC(C)(C)C)cc5Cl)c(=O)n(C)c4n3)CC2)CC1 | Toxic | Active | Non-Toxic | 8.5% | > 50% | 10.4% | > 50% |  |
| Cn1c(=O)c(-c2c(Cl)cccc2Cl)cc2cnc(N3CCNCC3)nc21 | Non-Toxic |  | Non-Toxic |  |  |  |  | inhibition [11]: Active; inhibition [12]: Active; inhibition [17]: Active; inhibition [13]: inactive; inhibition [14]: Active; inhibition [15]: Active; inhibition [16]: Active; inhibition [18]: Active |
